ChEMBL document CHEMBL3351368, “Biphenyl-4-carboxylic acid [2-(1H-indol-3-yl)-ethyl]-methylamide (CA224), a nonplanar analogue of fascaplysin, inhibits Cdk4 and tubulin polymerization: evaluation of in vitro and in vivo anticancer activity” (J Med Chem, 2014)
≈ marks a conversion by molar mass, not a printed value. Calls of active or inactive are those of the source.

How the values were obtained:
Tubulin (Homo sapiens) [1] = target: T1, Tubulin (Homo sapiens) (UniProt P68371+Q9H4B7+P0DPH7+P68366+Q13509+Q71U36+P04350+Q3ZCM7+P07437+P68363+Q9BQE3+Q6PEY2+Q13885+Q9BVA1+Q9BUF5); assay: Inhibition of tubulin (unknown origin) polymerization assessed as decrease in Vmax measured at 25 uM by spectrophotometry; assay type: protein-complex assay
Outline: (§1)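 Purified tubulin polymerisation followed as absorbance increase over about 4000 s. Vmax (mOD/min) is taken as the read-out, with final polymer mass also noted. Compound is tested at 2.5, 5, 10 and 25 µM alongside untreated control, paclitaxel 10 µM (enhancer) and nocodazole 10 µM (inhibitor). Curves are the average of three independent experiments.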

[2] = Cmax in BALB/c mouse at 1 mg/kg, iv; assay type: ADME, organism-based; set-up: dose 1 mg/kg, route intravenous; details: in vivo
Outline: (§2)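 BALB/c mice given a single dose of 1.0 mg/kg IV or 10 mg/kg orally; plasma concentration followed over time and pharmacokinetic parameters derived from the time-concentration profile.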

[3] = Anticancer activity against p53 null, pRb+ human Calu1 cells assessed as reduction in colony formation efficiency at 3 uM after 24 hrs by visual count/crystal violet staining method; assay type: functional; details: Calu-1, 24 h
Outline: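 Long-term survival assay. A549 and Calu-1 cells treated with a range of concentrations, colonies counted, efficiency expressed as percent of colonies versus untreated cultures. Means and standard deviations of three independent experiments.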

A549 [4] = assay: Reduction cyclin B1 level in p53+, pRb+ human A549 cells at IC50 concentration after 24 hrs by Western blot analysis
[5] = target: Platelet-derived growth factor receptor (Homo sapiens) (UniProt P09619+P16234); assay: Inhibition of human PDGFR assessed as enzyme activity at 10 uM; assay type: protein-complex assay
NCI-H460 = assay: Antitumor activity against human NCI-H460 cells xenografted in SCID mouse assessed as inhibition of tumor growth at 100 mg/kg, ip relative to untreated control; assay type: functional, organism-based; set-up: dose 100 mg/kg
Outline: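 Female SCID mice (15-24 g, 6-8 weeks) were given 5.3 × 10^6 NCI-H460 cells s.c. on the dorsal side. At 4-6 mm tumours (about 6 days) they were randomised into groups of 6 or 7 and dosed i.p. for 9 consecutive days. Tumour size was recorded every 2-5 days; weight = L × W² × 0.5. %T/C and %GI = 100 − %T/C; Student t-test versus control.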

[6] = Volume of distribution in BALB/c mouse at 1 mg/kg, iv; assay type: ADME, organism-based; set-up: dose 1 mg/kg, route intravenous; details: in vivo; outline: as §2
NCI-H1299 [7] = assay: Induction of apoptosis in p53 null, pRb+ human NCI-H1299 cells assessed as fragmented nuclei/distrupted cell membrane after 24 hrs by DAPI staining-based flow cytometry
MiaPaCa = assay: Effect on p21 level in p53His273 mutant, pRb+ human MiaPaCa cells at IC50 concentration after 48 hrs by Western blot analysis; assay type: functional
[8] = Growth inhibition of mouse BNL-CL2 cells after 48 hrs by MTT assay; assay type: functional, cell-based; details: BNL CL.2, 48 h
Outline: (§3)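 MTT cell proliferation assay. IC50 (µM) was defined as the concentration giving 50% inhibition of cell growth.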

NCI-H1299 [9] = assay: Growth inhibition of p53 null, pRb+ human NCI-H1299 cells after 48 hrs by MTT assay; assay type: functional, cell-based; details: NCI-H1299, 48 h; outline: as §3
[10] = Growth inhibition of p53+, pRb+ human NCI-H460 cells after 48 hrs by MTT assay; assay type: functional, cell-based; details: NCI-H460, 48 h; outline: as §3
Homo sapiens = species: Homo sapiens; assay: Selectivity ratio of IC50 for human CDK2/cyclin A to IC50 for human CDK4/cyclin D1
NCI-H358 [11] = assay: Cell cycle arrest in human NCI-H358 cells assessed as accumulation of cells at G2/M phase at IC50 concentration after 12 hrs by flow cytometry in presence of nocodazole for 18 hrs (reference value: 42%); assay type: functional
NCI-H1299 [12] = assay: Cell cycle arrest in human NCI-H1299 cells assessed as accumulation of cells at G0/G1 phase at IC50 concentration after 24 hrs by flow cytometry (reference value: 56%); assay type: functional
[13] = AUC (0 to t) in BALB/c mouse at 10 mg/kg, po; assay type: ADME, organism-based; set-up: dose 10 mg/kg, route oral; details: plasma; outline: as §2
Tubulin (Homo sapiens) [14] = target: T1, Tubulin (Homo sapiens); assay: Inhibition of tubulin (unknown origin) polymerization assessed as decrease in Vmax measured by spectrophotometry; assay type: protein-complex assay; outline: as §1
[15] = Volume of distribution at steady state in BALB/c mouse at 1 mg/kg, iv; assay type: ADME, organism-based; set-up: dose 1 mg/kg, route intravenous; details: in vivo, read-out: Vdss; outline: as §2
A549 [16] = assay: Reduction Cdk1 level in p53+, pRb+ human A549 cells at IC50 concentration after 24 hrs by Western blot analysis
NCI-H358 [17] = assay: Growth inhibition of p53 null, pRb null human NCI-H358 cells after 48 hrs by MTT assay; assay type: functional, cell-based; details: NCI-H358, 48 h; outline: as §3
[18] = Displacement of ethidium bromide from closed circular plasmid DNA (unknown origin) by fluorescence quenching assay
NCI-H1299 [19] = assay: Induction of apoptosis in p53 null, pRb+ human NCI-H1299 cells assessed as fragmented nuclei/distrupted cell membrane at 1 to 10 uM by DAPI staining-based flow cytometry; details: TDE = time-dependent effect
[20] = Solubility in phosphate buffered saline; assay type: physicochemical
Mus musculus = assay: Toxicity in human HCT116 cells xenografted in SCID mouse at 100 mg/kg, ip relative to untreated control; assay type: organism-based, HCT-116; set-up: dose 100 mg/kg, route intraperitoneal; details: in vivo
Outline: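 SCID male mice, 18-25 g, 6-8 weeks old, received 6.6 × 10^6 HCT-116 cells subcutaneously on the dorsal side. Randomized into groups of 7 at 4-6 mm tumors (about 5 days), then dosed intraperitoneally for 9 consecutive days. Tumor size recorded every 2-5 days, weight = L×W²×0.5; %GI = 100 − %T/C. Body weight taken daily relative to start; Student t-test.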

CYP2C19 = CYP2C19 (Homo sapiens, UniProt P33261); assay: Inhibition of human recombinant CYP2C19 at 10 uM; assay type: ADME
LS174T = assay: Increase in p27 level in p53+, pRb+ human LS 174T cells at IC50 concentration after 24 hrs by Western blot analysis
NCI-H358 [21] = assay: Cell cycle arrest in human NCI-H358 cells assessed as accumulation of cells at G0/G1 phase at IC50 concentration after 12 hrs by flow cytometry in presence of nocodazole for 18 hrs (reference value: 40%); assay type: functional
[22] = target: Serine/threonine-protein kinase PLK3 (Homo sapiens) (UniProt Q9H4B4); assay: Inhibition of human Plk3 assessed as enzyme activity at 10 uM
A549 [23] = assay: Increase in p27 level in p53+, pRb+ human A549 cells at IC50 concentration after 24 hrs by Western blot analysis
Tubulin (Homo sapiens) [24] = target: T1, Tubulin (Homo sapiens); assay: Inhibition of tubulin polymerization in p53+, pRb+ human A549 cells assessed as paclitaxel-mediated polymerization treated simultaneously measured after 30 mins by Western blot analysis; assay type: cell-based

Chain of Serine/threonine-protein kinase PLK3 (Homo sapiens) (Q9H4B4 whole entry, looked up): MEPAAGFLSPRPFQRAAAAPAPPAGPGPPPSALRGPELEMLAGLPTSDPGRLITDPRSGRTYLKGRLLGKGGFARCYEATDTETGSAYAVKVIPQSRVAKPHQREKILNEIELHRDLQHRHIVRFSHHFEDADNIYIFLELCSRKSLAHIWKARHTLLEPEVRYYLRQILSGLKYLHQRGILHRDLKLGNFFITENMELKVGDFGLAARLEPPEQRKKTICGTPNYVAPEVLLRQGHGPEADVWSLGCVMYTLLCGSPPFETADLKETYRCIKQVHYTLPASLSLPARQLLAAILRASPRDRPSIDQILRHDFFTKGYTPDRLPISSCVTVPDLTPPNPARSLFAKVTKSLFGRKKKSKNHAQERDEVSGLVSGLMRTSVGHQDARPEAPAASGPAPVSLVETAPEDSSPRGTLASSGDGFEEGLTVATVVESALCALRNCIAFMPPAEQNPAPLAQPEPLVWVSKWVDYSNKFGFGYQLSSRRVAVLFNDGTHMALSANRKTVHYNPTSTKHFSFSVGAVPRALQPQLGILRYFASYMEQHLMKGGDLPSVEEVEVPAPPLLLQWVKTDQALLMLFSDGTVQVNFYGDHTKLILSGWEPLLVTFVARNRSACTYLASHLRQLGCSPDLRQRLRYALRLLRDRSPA
Chain of CYP2C19 (P33261 whole entry): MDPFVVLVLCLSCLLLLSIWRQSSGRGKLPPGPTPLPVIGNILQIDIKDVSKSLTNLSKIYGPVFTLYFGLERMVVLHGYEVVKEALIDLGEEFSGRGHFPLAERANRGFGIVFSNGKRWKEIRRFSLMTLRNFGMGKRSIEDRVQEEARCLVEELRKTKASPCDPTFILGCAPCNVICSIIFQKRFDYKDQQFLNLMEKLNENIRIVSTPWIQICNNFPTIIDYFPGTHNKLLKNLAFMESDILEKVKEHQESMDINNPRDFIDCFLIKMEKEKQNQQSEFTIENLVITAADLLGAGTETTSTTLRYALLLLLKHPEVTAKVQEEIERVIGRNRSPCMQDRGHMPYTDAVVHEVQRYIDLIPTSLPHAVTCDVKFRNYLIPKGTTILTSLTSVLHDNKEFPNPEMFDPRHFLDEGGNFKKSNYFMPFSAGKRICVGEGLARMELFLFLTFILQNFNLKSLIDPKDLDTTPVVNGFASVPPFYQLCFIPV

CN(CCc1c[nH]c2ccccc12)C(=O)c1ccc(-c2ccccc2)cc1
Activity (milli optical density/minute) (Tubulin (Homo sapiens) [1]): 0.4
Cmax [2]: 0.371 µg/mL
inhibition at 3 µM [3]: 50%
inhibition (A549 [4]): Active
inhibition [5]: inactive
Activity (NCI-H460): Active
Vd [6]: 2.52 L/kg
Activity (NCI-H1299 [7]): Dose-dependent effect
Activity (MiaPaCa): inactive
IC50 [8]: 2.6 µM
IC50 (NCI-H1299 [9]): 2.5 µM
IC50 [10]: 2 µM
Ratio IC50 (Homo sapiens): 84
Activity (NCI-H358 [11]): 74%
Activity (NCI-H1299 [12]): 22%
AUC(0-t) [13]: 0.172 µg·h/mL
inhibition (Tubulin (Homo sapiens) [14]): Dose-dependent effect
Vd [15]: 1.76 L/kg
inhibition (A549 [16]): Active
IC50 (NCI-H358 [17]): 2.2 µM
inhibition [18]: inactive
Activity (NCI-H1299 [19]): tde
solubility [20]: 0.125 mg/mL (≈ 353 µM)
Activity (Mus musculus): Non-toxic
inhibition at 10 µM (CYP2C19): 19%
Activity (LS174T): Active
Activity (NCI-H358 [21]): 7%
inhibition [22]: inactive
Activity (A549 [23]): Active
inhibition (Tubulin (Homo sapiens) [24]): Dose-dependent effect
